Source: ChEMBL document CHEMBL1221334, “A class of novel carboline intercalators: Their synthesis, in vitro anti-proliferation, in vivo anti-tumor action, and 3D QSAR analysis” (Bioorg Med Chem, 2010)
Activity calls are given as the source filed them. The calls are words filed in the database; no cut-off is given here.

Assays:
[1] = tested on: HepG2; experiment: Cytotoxicity against human HepG2 cells […] by MTT assay; format: functional, cell-based
Procedure, shortened: (§1)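 Cells (1 × 10⁴/ml) in RPMI-1640 were cultured 24 h at 37 °C in 5% CO₂. Medium was then renewed with compound (final 0.1–200 µM) and cells grown a further 48 h. MTT was added for 4 h, residues dissolved in DMSO and absorbance read. I% = (C − T)/C. IC50 is given as mean ± SD, n = 6.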

[2] = tested on: HeLa; experiment: Cytotoxicity against human HeLa cells […] by MTT assay; format: functional, cell-based; procedure, shortened: as §1
[3] = tested on: Bel-7402; experiment: Cytotoxicity against human Bel7402 cells […] by MTT assay; format: functional, cell-based; procedure, shortened: as §1
[4] = tested on: K562; experiment: Cytotoxicity against human K562 cells […] by MTT assay; format: functional, cell-based; procedure, shortened: as §1
[5] = tested on: B16; experiment: Cytotoxicity against mouse B16 cells […] by MTT assay; format: functional, cell-based
[6] = tested on: CCRF S-180; experiment: Antitumor activity against mouse S180 cells transplanted in ICR mouse assessed as inhibition of tumor weight at 8.9 umol/kg, ip; format: functional; conditions: CCRF S-180, ip
Procedure, shortened: (§2)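 S180 ascites cells, serially passaged weekly in mice, were implanted subcutaneously (1 × 10⁷ viable cells in NS) in the right axilla of male ICR mice aged 10–12 weeks. After 24 h, mice were randomized (10/group) and dosed ip daily with 8.9 µmol/kg in 0.2 ml NS for 7 days. Tumours were weighed 24 h after the last dose. Inhibition = [1 − Tw/Cw] × 100.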

[7] = tested on: CCRF S-180; experiment: Antitumor activity against mouse S180 cells transplanted in ICR mouse assessed as inhibition of tumor weight at 89 umol/kg, ip; format: functional; conditions: CCRF S-180, ip
[8] = tested on: CCRF S-180; experiment: Antitumor activity against mouse S180 cells transplanted in ICR mouse assessed as inhibition of tumor weight at 0.89 umol/kg, ip; format: functional; conditions: CCRF S-180, ip
[9] = tested on: CCRF S-180; experiment: Antitumor activity against mouse S180 cells transplanted in ICR mouse assessed as inhibition of tumor weight; format: functional, cell-based; procedure, shortened: as §2
[10] = tested on: Calf thymus DNA; experiment: Binding affinity to calf thymus DNA assessed as induction of hypochromatic effect by spectrophotometry; format: nucleic-acid assay; conditions: Bos taurus
Procedure, shortened: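 UV absorption spectra (220–400 nm) were recorded in PBS for CT DNA (final 240 µM), alone and with test compound at final concentrations of 27, 54, 81 and 108 µM. Hypochromicity and wavelength shift were assessed.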

[11] = tested on: Calf thymus DNA; experiment: Binding affinity to calf thymus DNA assessed as decrease in fluorescence intensity at 8 to 72 uM by fluorescence spectroscopy; format: nucleic-acid assay; conditions: Bos taurus
[12] = tested on: Calf thymus DNA; experiment: Binding affinity to calf thymus DNA assessed as increase in viscosity; format: nucleic-acid assay; conditions: Bos taurus
Procedure, shortened: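 An Ostwald viscometer was held at 28 °C in phosphate buffer, with compound/DNA ratios of 0–0.36. Flow times were taken after 5 min of thermal equilibration. η = (t − t₀)/t₀, and data were plotted as (η/η₀)^1/3 versus binding ratio.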

[13] = tested on: Calf thymus DNA; experiment: Binding affinity to calf thymus DNA assessed as change in melting temperature; format: nucleic-acid assay; conditions: Bos taurus
Procedure, shortened: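 Thermal denaturation used CT DNA (100 µM) with test compound (18 µM) in PBS, pH 7.4, at a compound/DNA ratio of 0.18. Temperature was raised at 1 °C/min while absorbance at 260 nm was monitored.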

O=C(OCc1ccccc1)c1cc2c([nH]c3ccccc32)c(CCN[C@@H](CO)C(=O)OCc2ccccc2)n1
IC50 [1]: 19.9 µM
IC50 [2]: 20.3 µM
IC50 [3]: 54.6 µM
IC50 [4]: 19.7 µM
IC50 [5]: 60.3 µM
inhibition in vivo at 8.9 µmol/kg [6]: 36.7%

O=C(OCc1ccccc1)c1cc2c([nH]c3ccccc32)c(CCN[C@@H](Cc2ccccc2)C(=O)OCc2ccccc2)n1
IC50 [1]: > 100 µM
IC50 [2]: > 100 µM
IC50 [3]: > 100 µM
IC50 [4]: > 100 µM
IC50 [5]: 28.1 µM
inhibition in vivo at 8.9 µmol/kg [6]: 6.6%

CC[C@H](C)[C@H](NCCc1nc(C(=O)OCc2ccccc2)cc2c1[nH]c1ccccc12)C(=O)OCc1ccccc1
IC50 [1]: > 100 µM
IC50 [2]: > 100 µM
IC50 [3]: > 100 µM
IC50 [4]: > 100 µM
IC50 [5]: 19.2 µM
inhibition in vivo at 8.9 µmol/kg [6]: 33.9%

O=C(C[C@H](NCCc1nc(C(=O)OCc2ccccc2)cc2c1[nH]c1ccccc12)C(=O)OCc1ccccc1)OCc1ccccc1
IC50 [1]: > 100 µM
IC50 [2]: > 100 µM
IC50 [3]: 60.3 µM
IC50 [4]: > 100 µM
IC50 [5]: 11.1 µM
inhibition in vivo at 8.9 µmol/kg [6]: 56.1%
inhibition in vivo at 89 µmol/kg [7]: 73.5%
inhibition in vivo at 0.89 µmol/kg [8]: 40.6%
Activity [9]: Dose-dependent effect

NC(=O)C[C@H](NCCc1nc(C(=O)OCc2ccccc2)cc2c1[nH]c1ccccc12)C(=O)OCc1ccccc1
IC50 [1]: > 100 µM
IC50 [2]: 97.2 µM
IC50 [3]: > 100 µM
IC50 [4]: 63.6 µM
IC50 [5]: 17.1 µM
inhibition in vivo at 8.9 µmol/kg [6]: 14%

O=C(CNCCc1nc(C(=O)OCc2ccccc2)cc2c1[nH]c1ccccc12)OCc1ccccc1
IC50 [1]: 50 µM
IC50 [2]: 26.8 µM
IC50 [3]: 53.2 µM
IC50 [4]: 47.1 µM
IC50 [5]: 75.4 µM
inhibition in vivo at 8.9 µmol/kg [6]: 3.5%

CC(C)C[C@H](NCCc1nc(C(=O)OCc2ccccc2)cc2c1[nH]c1ccccc12)C(=O)OCc1ccccc1
IC50 [1]: 25.2 µM
IC50 [2]: 22.5 µM
IC50 [3]: 43.5 µM
IC50 [4]: 21.5 µM
IC50 [5]: 50.2 µM
inhibition in vivo at 8.9 µmol/kg [6]: 50.9%
Activity [10]: 53%
Activity [11]: Active
Activity [12]: Dose-dependent effect
Tm [13]: 13.8 °C

C[C@H](NCCc1nc(C(=O)OCc2ccccc2)cc2c1[nH]c1ccccc12)C(=O)OCc1ccccc1
IC50 [1]: > 100 µM
IC50 [2]: 76.4 µM
IC50 [3]: 100 µM
IC50 [4]: 48.2 µM
IC50 [5]: 20.5 µM
inhibition in vivo at 8.9 µmol/kg [6]: 22%

O=C(OCc1ccccc1)c1cc2c([nH]c3ccccc32)c(CCN[C@@H](Cc2c[nH]c3ccccc23)C(=O)OCc2ccccc2)n1
IC50 [1]: 60 µM
IC50 [2]: 59.5 µM
IC50 [3]: 39 µM
IC50 [4]: 14.9 µM
IC50 [5]: 20.7 µM
inhibition in vivo at 8.9 µmol/kg [6]: 22.2%

CC(C)[C@H](NCCc1nc(C(=O)OCc2ccccc2)cc2c1[nH]c1ccccc12)C(=O)OCc1ccccc1
IC50 [1]: 29.2 µM
IC50 [2]: 25.5 µM
IC50 [3]: 20.3 µM
IC50 [4]: 20.9 µM
IC50 [5]: 28.8 µM
inhibition in vivo at 8.9 µmol/kg [6]: 34%

O=C(OCc1ccccc1)c1cc2c([nH]c3ccccc32)c(CCN[C@@H](Cc2ccc(O)cc2)C(=O)OCc2ccccc2)n1
IC50 [1]: > 100 µM
IC50 [2]: 16.7 µM
IC50 [3]: 23.7 µM
IC50 [4]: 18.9 µM
IC50 [5]: 24.5 µM
inhibition in vivo at 8.9 µmol/kg [6]: 31.7%

O=C(NCCCC[C@H](NCCc1nc(C(=O)OCc2ccccc2)cc2c1[nH]c1ccccc12)C(=O)OCc1ccccc1)OCc1ccccc1
IC50 [1]: 36.3 µM
IC50 [2]: 33.9 µM
IC50 [3]: 14.9 µM
IC50 [4]: 15.4 µM
IC50 [5]: 49.4 µM
inhibition in vivo at 8.9 µmol/kg [6]: 28.9%

CSCC[C@H](NCCc1nc(C(=O)OCc2ccccc2)cc2c1[nH]c1ccccc12)C(=O)OCc1ccccc1
IC50 [1]: 18.7 µM
IC50 [2]: 28.8 µM
IC50 [3]: 25.8 µM
IC50 [4]: 13.5 µM
IC50 [5]: 61.1 µM
inhibition in vivo at 8.9 µmol/kg [6]: 15.3%

NC(=O)CC[C@H](NCCc1nc(C(=O)OCc2ccccc2)cc2c1[nH]c1ccccc12)C(=O)OCc1ccccc1
IC50 [1]: 35.9 µM
IC50 [2]: 71 µM
IC50 [3]: 81.3 µM
IC50 [4]: > 100 µM
IC50 [5]: 42.5 µM
inhibition in vivo at 8.9 µmol/kg [6]: -5.3%

C[C@@H](O)[C@H](NCCc1nc(C(=O)OCc2ccccc2)cc2c1[nH]c1ccccc12)C(=O)OCc1ccccc1
IC50 [1]: 26 µM
IC50 [2]: 15.2 µM
IC50 [3]: > 100 µM
IC50 [4]: 38.3 µM
IC50 [5]: 38.4 µM
inhibition in vivo at 8.9 µmol/kg [6]: 34.8%

O=C(CC[C@H](NCCc1nc(C(=O)OCc2ccccc2)cc2c1[nH]c1ccccc12)C(=O)OCc1ccccc1)OCc1ccccc1
IC50 [1]: 63.1 µM
IC50 [2]: 54.9 µM
IC50 [3]: > 100 µM
IC50 [4]: 18.5 µM
IC50 [5]: 66.4 µM
inhibition in vivo at 8.9 µmol/kg [6]: 29.4%

O=C(OCc1ccccc1)c1cc2c([nH]c3ccccc32)c(CCN2CCC[C@H]2C(=O)OCc2ccccc2)n1
IC50 [1]: 17.1 µM
IC50 [2]: 25.8 µM
IC50 [3]: 52.8 µM
IC50 [4]: 20.1 µM
IC50 [5]: 71.8 µM
inhibition in vivo at 8.9 µmol/kg [6]: 7.1%

O=C(OCc1ccccc1)c1cc2c([nH]c3ccccc32)c(CCN[C@@H](Cc2c[nH]cn2)C(=O)OCc2ccccc2)n1
IC50 [1]: > 100 µM
IC50 [2]: 63.6 µM
IC50 [3]: 36.9 µM
IC50 [4]: 14.4 µM
IC50 [5]: 60 µM
inhibition in vivo at 8.9 µmol/kg [6]: 35.4%
inhibition in vivo at 89 µmol/kg [7]: 60.7%
inhibition in vivo at 0.89 µmol/kg [8]: 6.3%
Activity [9]: Dose-dependent effect

Nc1ccn([C@@H]2O[C@H](CO)[C@@H](O)[C@@H]2O)c(=O)n1 [CYTARABINE]
IC50 [1]: 0.2 µM
IC50 [3]: 34.2 µM
IC50 [4]: 33.5 µM
inhibition in vivo at 8.9 µmol/kg [6]: 24.3%
inhibition in vivo at 89 µmol/kg [7]: 54.8%
inhibition in vivo at 0.89 µmol/kg [8]: 6.8%
